Activity calls are given as the source filed them. No cut-off for these calls is given here.

For series [1], the system named is Pseudomonas aeruginosa. Put plainly: Antagonist activity at Pseudomonas aeruginosa LasR expressed in Escherichia coli DH5alpha assessed as inhibition of protein interaction with OdDHL at 1 to 10 uM after 1.5 hrs by beta-galactosidase reporter gene assay. The method in brief:
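E. coli DH5α reporter carrying pJN105L (LasR) and pSC11 (lasI::lacZ); overnight culture with 10 µg/mL gentamicin and 50 µg/mL ampicillin diluted 1:100 in LB, used at OD595 0.3. Incubated with compound, OdDHL and 0.4% arabinose at 37 °C for 1.5 hr. β-galactosidase read by luminescence; RLU ratio = luminescence/OD595 ×100.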
On the technique in general: Reporter assays use an easily measured gene product as a stand-in for the process of interest.

For series [2], the system named is Pseudomonas aeruginosa. Put plainly: Inhibition of static biofilm formation of Pseudomonas aeruginosa PA14 at 10 uM after 24 hrs by crystal violet staining-based assay. Format: functional. The gist of the method:
(§1)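 PA14 overnight culture (OD595 1.0) diluted 1:20 in AB medium, pH 7.5, with compound (0–100 µM), in borosilicate bottles, static at 37 °C for 24 hr.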

Series [3] has as its system Pseudomonas aeruginosa. Put plainly: Agonist activity at Pseudomonas aeruginosa LasR expressed in Escherichia coli DH5alpha at 10 uM after 1.5 hrs by beta-galactosidase reporter gene assay.
Series [4] concerns Pseudomonas aeruginosa. Description: Growth inhibition of Pseudomonas aeruginosa PA14 at 100 uM after 24 hrs. The method in brief: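 P. aeruginosa PA14 overnight culture (OD595 1.0), 5% dilution with compound (0–100 µM), grown in 96-well plates at 37 °C for 24 h; growth read as OD595.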
Series [5] has as its system Pseudomonas aeruginosa. Description: Inhibition of static biofilm formation of Pseudomonas aeruginosa PA14 at 100 uM after 24 hrs by crystal violet staining-based assay. Type of series: functional. The gist of the method: as §1
The subject of series [6] is Pseudomonas aeruginosa. Put plainly: Inhibition of dynamic biofilm formation of Pseudomonas aeruginosa PA14 assessed as biofilm thickness up to 10 uM after 48 hrs by Ruby/ConA staining-based assay (reference value: 34.5 +/- 1.3 um). Format: functional. The method in brief: (§2)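 Glass slides seeded 24 h at 37 °C, static, with PA14 (OD595 1.0) in AB medium, then placed in a drip-flow reactor fed with AB medium plus compound (0–10 µM) at 0.3 mL/min, 37 °C, 48 hr. PBS-washed biofilm stained 15 min with FITC-ConA (carbohydrate) and SYPRO Ruby (protein); CLSM at 20×; volume (µm³/µm²) and average thickness quantified by Comstat2.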

Series [7] deals with Pseudomonas aeruginosa. Put plainly: Inhibition of dynamic biofilm formation of Pseudomonas aeruginosa PA14 assessed as biofilm volume up to 10 uM after 48 hrs by Ruby/ConA staining-based assay (reference value: 23.1 +/- 1.8 um'3/um'2). Type of series: functional. The gist of the method:
as §2

In series [8] the test system is Pseudomonas aeruginosa. Put plainly: Inhibition of static biofilm formation of Pseudomonas aeruginosa PA14 assessed as level of biofilm formation at 10 uM after 24 hrs by crystal violet staining-based assay relative to control. Type of series: functional. More on the design: scale not given: the % may be the effect or the level left. The gist of the method: as §1

For series [9], the system named is Pseudomonas aeruginosa. Put plainly: Inhibition of dynamic biofilm formation of Pseudomonas aeruginosa PA14 at 10 uM after 48 hrs by Ruby/ConA staining-based confocal laser scanning microscopic method. Format: functional. The method in brief: as §2
Series [10] relates to Pseudomonas aeruginosa. Put plainly: Reversible binding affinity to Pseudomonas aeruginosa LasR expressed in Escherichia coli DH5alpha at 1 uM after 1.5 hrs in presence of OdDHL by beta-galactosidase reporter gene assay. The gist of the method: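 LasR reporter in E. coli DH5α (pJN105L + pSC11) with 0.4% arabinose, 37 °C, 1.5 hr. Compound at 1 µM tested against OdDHL at 0, 0.1, 1, 10 and 100 µM, compared with no-compound control. β-galactosidase luminescence divided by OD595.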

Series [11] has as its system Pseudomonas aeruginosa. Description: Inhibition of dynamic biofilm formation of Pseudomonas aeruginosa PA14 assessed as volume of carbohydrates in biofilm up to 10 uM after 48 hrs by Ruby/ConA staining-based assay relative to control. Type of series: functional. The arrangement: scale not given: the % may be the effect or the level left. The method in brief: as §2

Series [12] has as its system Pseudomonas aeruginosa. Description: Inhibition of dynamic biofilm formation of Pseudomonas aeruginosa PA14 assessed as volume of proteins in biofilm up to 10 uM after 48 hrs by Ruby/ConA staining-based assay relative to control. Type of series: functional. The arrangement: scale not given: the % may be the effect or the level left. The gist of the method:
as §2

`CCCCCCCC(O)CC(=O)CCc1ccccc1` (stereo not drawn): the inhibition result in series [1] was “Active”.
`CCCCC[C@H](O)CC(=O)CCc1ccc(O)c(OC)c1`: the inhibition result in series [1] and in series [2] was “Active” throughout.
Consider `CCCCCCCC(O)CC(=O)CCc1ccc(O)cc1` (stereo not drawn), for which the inhibition entry in [1] and in series [2] was “Active” each time.
`CCCCCC(O)CC(=O)/C=C/c1ccc(O)c(OC)c1` (stereo not drawn): the inhibition entry in series [1] is “Active”.
With `CCCC(O)CC(=O)CCc1ccc(O)c(OC)c1` (stereo not drawn), the inhibition result in [1] was “Active”. For the same compound, the outcome in series [3] was inactive.
`CCCCCCCCCC(=O)CCc1ccc(O)c(OC)c1`: the inhibition entry in series [1] and in series [2] was “Active” in each case.
Regarding `CCCCCCCCCC(O)CC(=O)CCc1ccc(O)c(OC)c1` (stereo not drawn), the “growth inhibition (GI)” value in series [4] is “Toxic”. The inhibition entry in series [5] and in series [1] was “Active” each time. The outcome in series [3] was inactive.
With `CCCCCC(O)CC(=O)CCc1ccc(F)c(OC)c1` (stereo not drawn), the inhibition entry in series [1] and in [2] was “Active” in each case.
As to `CCCCCCCCCC(=O)/C=C/c1ccc(O)c(OC)c1`, the inhibition result in series [1] and in series [2] was “Active” each time.
Turning to `CCCCCC(O)CC(=O)CCc1ccc(O)c(OC)c1` (stereo not drawn), the inhibition result in series [1] was “Active”. Also, in [3], the outcome was inactive.
`CCCCCCCC(O)CC(=O)/C=C/c1ccc(O)c(OC)c1` (stereo not drawn): the inhibition entry in [1] is “Active”.
Take `CCCCCCCC(O)CC(=O)CCc1cccc(OC)c1` (stereo not drawn): the inhibition entry in [1] is “Active”.
As to `CCCCCC(O)CC(=O)CCc1ccc(F)cc1` (stereo not drawn), the inhibition result in [1] and in [2] was “Active” in each case.
On to `CCCCCCCCC(O)CC(=O)CCc1ccc(O)c(OC)c1` (stereo not drawn), for which the “growth inhibition (GI)” value in [4] is on record as “Toxic”. The inhibition result in [5] and in [1] was “Active” throughout. The outcome in [3] was inactive.
As for `CCCCCCCC(O)CC(=O)CCc1ccc(F)c(OC)c1` (stereo not drawn), the inhibition entry in series [1] and in series [2] was “Active” throughout.
As to `CCCCCCC[C@@H](O)CC(=O)CCc1ccc(O)c(OC)c1`, the Activity in [6] is 13.9 um; in series [7], 9.7 um3/um2; in [8], 72%. In addition, in series [4], the “growth inhibition (GI)” value is recorded as “Non-Toxic”. The inhibition entry in series [1] and in series [9] was “Active” in each case.
Turning to `CCCCCCCC(=O)CCc1ccc(O)c(OC)c1`, the inhibition result in series [1] and in [2] was “Active” throughout.
Consider `CCCCCCCC(O)CC(=O)CCc1ccc(F)cc1` (stereo not drawn), for which the inhibition result in series [1] and in [2] was “Active” each time.
As to `CCCCCCC[C@@H](O)CC(=O)/C=C/c1ccc(O)c(OC)c1`, the Activity in [6] is given as 10.3 um; in series [7], 7.4 um3/um2; in series [11], 47 - 74%; in series [12], 23 - 56%. Also, in series [4], the “growth inhibition (GI)” value is reported as “Non-Toxic”. The result in series [10] was Active. For the same compound, the inhibition entry in series [1], in series [9] and in [2] was “Active” each time.
In the case of `CCCCCCC(O)CC(=O)CCc1ccc(O)c(OC)c1` (stereo not drawn), the inhibition entry in series [1] was “Active”. Further, the result in series [3] was inactive.
Consider `CCCCCC(O)CC(=O)CCc1ccc(O)cc1` (stereo not drawn), for which the inhibition entry in series [1] and in [2] was “Active” throughout.
For `CCCCC(O)CC(=O)CCc1ccc(O)c(OC)c1` (stereo not drawn), the inhibition result in series [1] is “Active”. In series [3], the result was inactive.
Turning to `CCCCCCCC(O)CC(=O)CCc1ccc(OC)c(OC)c1` (stereo not drawn), the inhibition result in series [1] was “Active”.
In the case of `CCCCCC(O)CC(=O)CCc1cccc(OC)c1` (stereo not drawn), in series [1], the inhibition result was “Active”.
Still for that read-out and setting: the entry for `CCCCCC(O)CC(=O)CCc1ccccc1` (stereo not drawn) is “Active”.
For `CCCCCCC[C@H](O)CC(=O)CCc1ccc(O)c(OC)c1`, the Activity in [6] was found to be 17 um; in [7] it was 17 um3/um2; in [8], 100%. Besides, the inhibition entry in [1] and in series [9] was “Active” throughout.
Take `CCCCCCCC(O)CC(=O)CCc1ccc(O)c(OCC)c1` (stereo not drawn): the inhibition result in series [1] was “Active”.
Regarding `CCCCCCCC(O)CC(=O)CCc1ccc(O)c(OC)c1` (stereo not drawn), the inhibition entry in series [1] was “Active”. In series [3], the result was inactive.
Consider `CCCCCCCC(=O)/C=C/c1ccc(O)c(OC)c1`, for which the inhibition entry in [1] and in series [2] was “Active” each time.

For the origin of these results see ChEMBL document CHEMBL4028898, “Structure-Activity Relationships of 6- and 8-Gingerol Analogs as Anti-Biofilm Agents” (J Med Chem, 2017).
